Measurements taken from paper PMC7227796 (ACS chemical neuroscience, 2020).

Assays:
native KA receptors = conditions: rat synaptosomes, [3H]KA; earlier work, ref [36],[38],[39]; cited from earlier work
[1] = target: GluN1/GluN2D NMDA receptor (Rattus norvegicus, UniProt P35439+Q62645); experiment: Two-electrode voltage-clamp recordings, Xenopus oocytes expressing GluN1/GluN2D; type: cell-based
Method in brief: (§1)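 Xenopus oocytes were injected with rat GluN1-1a and GluN2A, 2B, 2C or 2D cRNA at a 1:2 ratio. Two-electrode voltage clamp was run 2–6 days later at room temperature and −40 mV. Bath was 90 NaCl, 1 KCl, 10 HEPES, 0.5 BaCl2, 0.01 EDTA (mM), pH 7.4. Currents were evoked by 1 μM glutamate plus 100 μM glycine, with test compound gravity-perfused. Hill fits gave IC50 per oocyte (5–6 oocytes). Ki was derived by Cheng-Prusoff using earlier glutamate EC50 values.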

[2] = target: GluN1/GluN2B NMDA receptor (Rattus norvegicus, UniProt P35439+Q00960); experiment: Two-electrode voltage-clamp recordings, Xenopus oocytes expressing GluN1/GluN2B; type: cell-based
GluN1/GluN2B NMDA receptor, sequence (Q00960 27-1482, other chains not shown): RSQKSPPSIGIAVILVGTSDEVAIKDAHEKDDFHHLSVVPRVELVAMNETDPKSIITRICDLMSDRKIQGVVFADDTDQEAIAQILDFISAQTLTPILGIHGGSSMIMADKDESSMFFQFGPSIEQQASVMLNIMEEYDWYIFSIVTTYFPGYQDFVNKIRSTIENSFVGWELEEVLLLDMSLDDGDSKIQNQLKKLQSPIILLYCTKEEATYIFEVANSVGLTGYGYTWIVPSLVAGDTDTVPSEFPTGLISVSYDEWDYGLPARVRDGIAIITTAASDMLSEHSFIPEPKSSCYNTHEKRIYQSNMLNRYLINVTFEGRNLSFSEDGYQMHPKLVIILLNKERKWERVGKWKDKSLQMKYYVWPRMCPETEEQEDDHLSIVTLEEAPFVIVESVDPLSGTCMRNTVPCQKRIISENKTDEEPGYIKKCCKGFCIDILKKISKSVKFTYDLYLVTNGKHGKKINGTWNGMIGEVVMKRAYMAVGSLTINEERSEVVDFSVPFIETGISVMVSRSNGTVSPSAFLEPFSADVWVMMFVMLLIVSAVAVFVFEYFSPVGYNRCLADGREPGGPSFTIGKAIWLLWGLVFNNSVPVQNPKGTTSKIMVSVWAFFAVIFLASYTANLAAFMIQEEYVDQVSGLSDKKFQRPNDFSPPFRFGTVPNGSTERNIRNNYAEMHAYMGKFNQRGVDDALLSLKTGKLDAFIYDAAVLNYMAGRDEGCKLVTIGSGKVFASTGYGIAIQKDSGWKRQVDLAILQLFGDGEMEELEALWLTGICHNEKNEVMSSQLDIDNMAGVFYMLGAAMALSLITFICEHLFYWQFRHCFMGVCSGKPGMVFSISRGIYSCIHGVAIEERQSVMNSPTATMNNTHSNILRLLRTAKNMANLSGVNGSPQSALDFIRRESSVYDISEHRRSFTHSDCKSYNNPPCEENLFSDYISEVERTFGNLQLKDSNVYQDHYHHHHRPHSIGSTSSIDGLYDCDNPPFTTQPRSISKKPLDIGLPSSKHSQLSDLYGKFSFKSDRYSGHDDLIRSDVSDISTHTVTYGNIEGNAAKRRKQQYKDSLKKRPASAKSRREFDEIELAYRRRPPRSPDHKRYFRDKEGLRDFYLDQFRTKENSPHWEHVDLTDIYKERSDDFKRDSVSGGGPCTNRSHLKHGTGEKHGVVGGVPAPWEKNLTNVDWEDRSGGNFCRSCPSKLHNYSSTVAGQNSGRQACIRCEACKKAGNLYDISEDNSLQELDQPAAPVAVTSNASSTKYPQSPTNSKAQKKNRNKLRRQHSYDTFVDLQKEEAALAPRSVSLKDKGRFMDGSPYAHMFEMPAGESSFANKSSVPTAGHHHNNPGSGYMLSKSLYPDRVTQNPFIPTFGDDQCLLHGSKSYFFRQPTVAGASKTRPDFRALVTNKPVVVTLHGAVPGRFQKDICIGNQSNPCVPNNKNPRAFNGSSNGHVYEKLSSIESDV
Method in brief: as §1

[3] = target: GluN1/GluN2C NMDA receptor (Rattus norvegicus, UniProt P35439+Q00961); experiment: Two-electrode voltage-clamp recordings, Xenopus oocytes expressing GluN1/GluN2C; type: cell-based
Method in brief: as §1

[4] = target: GluN1/GluN2A NMDA receptor (Rattus norvegicus, UniProt P35439+Q00959); experiment: Two-electrode voltage-clamp recordings, Xenopus oocytes expressing GluN1/GluN2A; type: cell-based
GluN1/GluN2A NMDA receptor, sequence (Q00959 23-1464, other chains not shown): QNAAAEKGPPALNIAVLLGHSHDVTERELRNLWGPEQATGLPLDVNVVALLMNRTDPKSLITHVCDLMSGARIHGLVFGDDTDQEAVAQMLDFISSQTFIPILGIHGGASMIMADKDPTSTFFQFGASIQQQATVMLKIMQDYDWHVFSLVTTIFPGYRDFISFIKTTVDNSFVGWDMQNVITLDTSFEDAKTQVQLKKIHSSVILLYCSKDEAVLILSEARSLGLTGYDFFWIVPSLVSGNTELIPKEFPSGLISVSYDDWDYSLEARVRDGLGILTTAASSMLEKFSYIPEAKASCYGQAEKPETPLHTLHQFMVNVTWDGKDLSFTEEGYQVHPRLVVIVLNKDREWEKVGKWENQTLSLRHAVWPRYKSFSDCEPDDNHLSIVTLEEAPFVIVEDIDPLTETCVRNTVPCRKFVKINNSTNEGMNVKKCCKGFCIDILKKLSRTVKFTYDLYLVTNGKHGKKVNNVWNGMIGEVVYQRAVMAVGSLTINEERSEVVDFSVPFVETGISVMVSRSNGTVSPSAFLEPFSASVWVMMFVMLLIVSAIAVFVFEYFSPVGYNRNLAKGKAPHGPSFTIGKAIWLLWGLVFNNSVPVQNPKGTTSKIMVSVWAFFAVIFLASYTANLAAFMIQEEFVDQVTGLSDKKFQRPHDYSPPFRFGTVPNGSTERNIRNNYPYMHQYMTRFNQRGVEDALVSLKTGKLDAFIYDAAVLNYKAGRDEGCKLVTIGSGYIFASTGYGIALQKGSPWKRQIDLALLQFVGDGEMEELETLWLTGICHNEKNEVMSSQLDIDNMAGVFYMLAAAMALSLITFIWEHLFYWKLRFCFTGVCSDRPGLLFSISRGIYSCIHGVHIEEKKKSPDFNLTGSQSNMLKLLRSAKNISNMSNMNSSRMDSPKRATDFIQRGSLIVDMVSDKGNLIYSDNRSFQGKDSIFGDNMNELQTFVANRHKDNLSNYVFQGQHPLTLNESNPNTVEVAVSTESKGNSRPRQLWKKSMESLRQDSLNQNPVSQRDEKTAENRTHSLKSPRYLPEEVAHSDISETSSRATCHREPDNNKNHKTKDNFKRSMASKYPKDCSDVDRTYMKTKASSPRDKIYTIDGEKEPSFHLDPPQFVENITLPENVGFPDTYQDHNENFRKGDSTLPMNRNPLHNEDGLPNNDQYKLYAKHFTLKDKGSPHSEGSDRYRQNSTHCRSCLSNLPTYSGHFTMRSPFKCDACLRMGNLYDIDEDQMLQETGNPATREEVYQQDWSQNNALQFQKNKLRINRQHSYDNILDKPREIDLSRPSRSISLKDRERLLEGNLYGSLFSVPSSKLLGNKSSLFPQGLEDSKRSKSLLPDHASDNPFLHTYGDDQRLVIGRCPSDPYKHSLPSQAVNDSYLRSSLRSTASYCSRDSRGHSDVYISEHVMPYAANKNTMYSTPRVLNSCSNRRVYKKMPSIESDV
Method in brief: as §1

GluN1/GluN2D NMDA receptor, sequence (Q62645 28-1323, other chains not shown): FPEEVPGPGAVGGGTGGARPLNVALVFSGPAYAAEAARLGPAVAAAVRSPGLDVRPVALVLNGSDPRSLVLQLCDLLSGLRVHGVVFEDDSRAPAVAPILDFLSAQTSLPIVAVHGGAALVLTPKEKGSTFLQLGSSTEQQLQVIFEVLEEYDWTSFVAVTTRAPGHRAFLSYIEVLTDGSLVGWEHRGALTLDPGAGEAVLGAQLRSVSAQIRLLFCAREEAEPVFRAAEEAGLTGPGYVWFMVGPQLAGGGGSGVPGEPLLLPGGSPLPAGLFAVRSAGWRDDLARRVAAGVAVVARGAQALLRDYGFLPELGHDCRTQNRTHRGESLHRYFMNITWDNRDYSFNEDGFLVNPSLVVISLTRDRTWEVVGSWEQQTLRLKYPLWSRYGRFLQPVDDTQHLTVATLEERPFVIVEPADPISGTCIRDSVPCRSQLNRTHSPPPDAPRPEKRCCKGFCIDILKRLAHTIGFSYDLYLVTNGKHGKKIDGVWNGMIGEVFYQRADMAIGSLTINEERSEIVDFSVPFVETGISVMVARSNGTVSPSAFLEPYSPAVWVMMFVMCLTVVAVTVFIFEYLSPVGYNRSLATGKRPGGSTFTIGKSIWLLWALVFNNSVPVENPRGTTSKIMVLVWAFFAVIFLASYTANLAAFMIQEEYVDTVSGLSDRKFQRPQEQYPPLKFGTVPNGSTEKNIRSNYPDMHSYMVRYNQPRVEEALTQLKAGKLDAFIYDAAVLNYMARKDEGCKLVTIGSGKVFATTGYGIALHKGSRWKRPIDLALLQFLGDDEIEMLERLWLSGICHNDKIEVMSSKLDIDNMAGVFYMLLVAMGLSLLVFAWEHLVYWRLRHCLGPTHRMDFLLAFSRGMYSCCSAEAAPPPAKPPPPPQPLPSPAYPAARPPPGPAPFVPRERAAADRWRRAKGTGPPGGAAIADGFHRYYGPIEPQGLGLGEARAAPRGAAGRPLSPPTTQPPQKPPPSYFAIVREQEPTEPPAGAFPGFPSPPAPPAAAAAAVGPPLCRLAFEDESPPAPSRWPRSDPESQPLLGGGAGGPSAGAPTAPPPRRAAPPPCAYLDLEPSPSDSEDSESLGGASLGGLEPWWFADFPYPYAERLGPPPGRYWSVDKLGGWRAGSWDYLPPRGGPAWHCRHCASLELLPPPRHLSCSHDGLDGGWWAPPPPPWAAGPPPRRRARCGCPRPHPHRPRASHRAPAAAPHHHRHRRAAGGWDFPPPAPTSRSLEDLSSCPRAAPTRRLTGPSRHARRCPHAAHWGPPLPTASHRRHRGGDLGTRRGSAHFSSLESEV

Row | IC50 [1] | IC50 [2] | IC50 [3] | IC50 [4] | SMILES | KA (IC50), native iGluRs (native KA receptors)
1 | > 100 µM | 34.5 ± 0.97 µM | 91.2 ± 2.6 µM | 11.8 ± 0.23 µM | Cl.O=C(O)c1cccc([C@H]2CCN[C@@H]2C(=O)O)c1 [4a, (2S,3R)-3-(3-Carboxyphenyl)pyrrolidine-2-carboxylic acid hydrochloride] | 22 µM
2 | – | – | – | – | Cl.O=C(O)c1cc([C@H]2CCN[C@@H]2C(=O)O)ccc1Br [4f, (2S,3R)-3-(4-Bromo-3-carboxyphenyl)pyrrolidine-2-carboxylic acid hydrochloride] | >100 µM
